NPY-Y2 antag = antagonists of human neuropeptide Y receptor Y2; P49146; 140,000 tested, 0.99% active; AID 793; NPY-Y2 expressing cells, antagonist mode; inhibition, % at 2.7 µM;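 further: 0% = vehicle with agonist challenge and 100% = reference antagonist with challenge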
NPY1 pot ag = potentiators or agonists of human neuropeptide Y receptor Y1. NPY-Y1 expressing cells, potentiator/agonist activation. activation, % at 3.6 µM. 220,000 tested, 0.37% active. AID 1304; in the data active means activation above about 33%, passing the limit was not always enough;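 further: cells stimulated with NPY at EC10 then isoproterenol at EC100; 0% = low agonist plus stimulus and 100% = saturating agonist plus stimulus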
Target sequence (P25929 whole entry, looked up): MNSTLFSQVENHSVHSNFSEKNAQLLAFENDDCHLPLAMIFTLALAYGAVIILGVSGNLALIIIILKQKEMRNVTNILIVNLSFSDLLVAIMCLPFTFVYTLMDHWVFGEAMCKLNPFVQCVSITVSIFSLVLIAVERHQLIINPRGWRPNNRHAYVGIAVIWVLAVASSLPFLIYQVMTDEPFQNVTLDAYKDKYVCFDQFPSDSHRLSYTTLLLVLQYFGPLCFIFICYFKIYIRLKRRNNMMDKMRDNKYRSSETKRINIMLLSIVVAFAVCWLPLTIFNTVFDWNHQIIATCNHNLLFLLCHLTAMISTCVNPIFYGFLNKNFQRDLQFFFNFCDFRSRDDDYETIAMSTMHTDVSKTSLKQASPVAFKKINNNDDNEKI
NPY-Y1 antag = blocks the human neuropeptide Y Y1 receptor | P25929 | HEK293-CNG Y1 cells, membrane potential fluorescence; NPY at EC95, then isoproterenol | inhibition, % at 3.6 µM | 200,000 tested, 1% active | AID 1040;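 active means inhibition above the campaign mean inhibition of all tested compounds plus 3 SD, cut at about 20% in these data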;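 further: 0% = DMSO wells given NPY plus isoproterenol and 100% = isoproterenol alone without NPY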
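Material: HEK293 Y1/CNG channel cell line | Also added: NPY (25 nM), isoproterenol (1 µM), Ro 20-1724 (25 µM) | Compound: One concentration, 3.6 µM, in 0.4% DMSO | Schedule: 3 h dye uptake, 1 h room-temperature compound, 45 min post-isoproterenol | Signal: Membrane-potential fluorescent dye readout | Read-out: % inhibition of NPY effect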
NPY-Y2 PAM-ag = potentiators or agonists of human neuropeptide Y receptor Y2; activation, % at 3.6 µM; AID 1359; P49146; cells expressing NPY-Y2, potentiator/agonist read-out; 220,000 tested, 0.45% active; in the data active means activation above about 27%;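 further: cells stimulated with NPY near EC25 plus isoproterenol at EC100; 0% = vehicle plus submaximal agonist and 100% = vehicle plus saturating agonist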
NPY-Y1 ant conf = confirmation of human neuropeptide Y receptor Y1 antagonists; shares compounds with NPY-Y1 antag; HEK293-CNG NPY-Y1, membrane potential fluorescence, cAMP; NPY challenge against isoproterenol-raised cAMP; inhibition, % at 3.6 µM; 1,200 tested, 21% active; in the data active means inhibition above about 20%;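 further: 0% = vehicle with agonist plus stimulus and 100% = stimulus alone without agonist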
NPY-Y2 antag ct = human NPY-Y2 antagonism in NPY-Y1 counter-screen; shares compounds with NPY-Y1 antag; HEK293 NPY-Y2 CNG membrane potential fluorescence; cells given NPY, then isoproterenol; inhibition, % at 3.6 µM; 1,200 tested, 28% active;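 further: 0% = DMSO with agonist challenge and 100% = reference antagonist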
* marks the source's active call; other numbers are inactive results; . = no result shown; ! = repeats disagree. Compounds with a hit are over-represented: about 1.8% of the library has one in this group of screens. Unless noted, no stated cut-off is given here; in the data, active means inhibition above about 17%; inactive means the rest.

SMILES	NPY-Y2 antag	NPY1 pot ag	NPY-Y1 antag	NPY-Y2 PAM-ag	NPY-Y1 ant conf	NPY-Y2 antag ct
COc1ccc(C(=O)NCc2nnc(SCC(=O)Nc3nc4ccc(C)cc4s3)o2)cc1OC	1	-8	-2	9	.	.
N=c1n(Cc2ccccc2Cl)c2ccccc2n1CC(O)c1ccco1 (centres undefined)	.	6	28*	-7	15	25*
COc1cc(CNc2ccccc2Oc2cc(=O)n(C)c(=O)n2C)cc(OC)c1OC	13	-12	36*	-36	17	8
CCCCCCn1ccc(=N)cc1	1	-1	2	-2	.	.
Cc1cn(S(=O)(=O)c2ccc(Br)c3ccccc23)cn1	7	-22	27*	-29	10	7
COc1ccc(C2=NOC(C(=O)NCc3ccc(F)cc3)C2)cc1OC (centres undefined)	9	-12	33*	-12	7	16
CCc1c(C)sc(NC(=O)c2cccs2)c1C(=O)OC(C)C	4	-19	20*	-16	10	18*
Cc1ccc(C(=O)OCC(=O)NC2CCCCC2)s1	.	-9	0	4	.	.
Cc1cccc2cc(CN(Cc3ccccc3)C(=S)NCCCN(C)C)c(=O)[nH]c12	.	-62	28*	-28	8	14
COc1cc(OC)cc(C(=O)N[C@H](C(=O)NCc2ccco2)C(C)C)c1	.	4	-1	-2	.	.
NC(=O)c1nnsc1Sc1c(C(N)=O)nnn1-c1cccc(N)c1	.	12	-5	8	.	.
COc1cccc(-c2nn(-c3ccccc3)cc2CN(C)Cc2c(C)nc3ccccn23)c1	.	-55	23*	-18	12	16
CCN(CC)S(=O)(=O)c1ccc(N2CCN(S(=O)(=O)c3ccc4c(c3)OCCO4)CC2)nc1	-3	15	-6	1	.	.
CC1(C)CC(=O)C/C(=N\NC(=O)CCc2ccc(S(=O)(=O)N3CCOCC3)cc2)C1	.	4	2	4	.	.
COc1cc(OC)c(OC)cc1CN1CCCC(C(=O)c2sccc2C)C1 (centres undefined)	.	12	.	-32	.	.
COc1cc2c(cc1Cl)/C(=C\CCN(C)C)c1ccccc1S2	11	-37	29*	-19	13	18*
COc1ccc(CSc2n[nH]c(C)n2)cc1Br	-2	7	-2	14	.	.
COc1ccc([N+](=O)[O-])cc1N(CC(O)CN(CC(C)C)CC(C)C)S(=O)(=O)c1ccccc1 (centres undefined)	17	-22	69*	-13	30*	14
Cc1ccc(C)c(NS(=O)(=O)c2cc(C(=O)N3CCCC3)ccc2Cl)c1	.	-2	-1	-17	.	.
COc1ccc(NC(=S)N(CCc2c(C)[nH]c3ccc(C)cc23)Cc2cccs2)cc1	0	1	1	-4	.	.
CCOc1ccccc1NC(=O)CN1C(=O)CSC(C)C1=O (centres undefined)	.	13	-1	-4	.	.
Cc1cc(-c2ccccc2)nc(Oc2ccc(C(C)(C)C)cc2)c1S(C)(=O)=O	8	-38	23*	-21	7	14
Cc1cc(NC(=O)CN2C(=O)NC(C)(c3ccc(Cl)cc3)C2=O)no1 (centres undefined)	.	-11	-4	17	.	.
Cc1nc(SCC(=O)NCc2ccc3c(c2)OCO3)c(C#N)c2c1CCCC2	13	-26	21*	1	4	10
Cc1cccc(N2CCN(CC(O)COc3ccccc3Cl)CC2)c1 (centres undefined)	.	35	.	-21	.	.
SMILES	NPY-Y2 antag	NPY1 pot ag	NPY-Y1 antag	NPY-Y2 PAM-ag	NPY-Y1 ant conf	NPY-Y2 antag ct
Cc1ccc(C(=O)O)cc1NC(=O)CCc1ccccc1	.	-19	0	2	.	.
S=c1[nH]nc(-c2ccc3ccccc3n2)o1	12	-3	20*	-11	11	7
ClC(/C=N/n1cnnc1)=C/c1ccccc1	.	19	.	8	.	.
Clc1ccc(-n2cccc2CN2CCc3c([nH]c4ccccc34)C2c2ccccn2)nc1 (centres undefined)	.	-17	26*	-13	6	9
Cc1ccc(-c2cc(C(=O)Nc3cc(C)on3)c3ccccc3n2)c(C)c1	9	-115	35*	-41	29*	51*
C=C1CC(C)OC(c2ccccc2OCC(O)CN2CCCCC2)C1 (centres undefined)	3	75*	-10	70*	.	.
CNCCCOc1cccc(Oc2ccccc2)c1	.	-8	23*	-14	6	13
CCOc1ccc2c(c1)C(C)=CC(C)(C)N2S(=O)(=O)c1ccc(C)cc1	.	-28	57*	-24	39*	25*
CC(C)(C)c1ccc(OCCCNCc2ccccc2)cc1	5	-12	7	-3	.	.
